Where two headings read alike, the source gives them in different places.
How the values were obtained:
CYP3A4 mRNA = type: in vitro ADME, human; details: for Emax for induction of CYP3A4 mRNA levels: 10 to 30 μM BI 425809
human hepatocytes = experiment: Cell viability of hepatocytes in the induction assay; type: cell-based; details: hepatocytes from any donor; BI 425809 up to 30 μM
P-gp = P-gp (Homo sapiens, UniProt P08183); type: in vitro ADME
In short: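 Bidirectional Caco-2 monolayer transport in HBSS with 15 mM HEPES, pH 7.4, after 30 min equilibration. [³H]digoxin (1 μM) went in the donor side, and test compound (1–100 μM) or zosuquidar (1 μM) on both sides. After 30 min preincubation, sampling ran to 90 min and was read by scintillation counting. Papp gave the B-to-A/A-to-B efflux ratio, and IC50 with slope factor came from nonlinear regression of efflux ratio against inhibitor concentration.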

CYP3A4 [1] = experiment: Basic induction model; parameters: species or system human
Unbound plasma fraction = type: in vitro ADME; details: derived from other preclinical studies (data not shown)
[2] = type: in vivo, human; details: once-daily BI 425809 25 mg; midazolam exposure
[3] = Attainment of BI 425809 steady state; type: in vivo, human
Safety and tolerability = type: in vivo, human; details: this study, healthy male participants
In short: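 Phase I open-label, single-sequence crossover in healthy men. No specific safety endpoints were set. Counts of participants with treatment-emergent AEs (drug-related, serious, special interest, other significant), including clinically relevant physical and neurological examination findings, were analysed in the treated set. End-of-trial visit was 11–16 days after the last test compound dose.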

CYP3A4 [4] = details: for Emax for induction of CYP3A4 activity: BI 425809 10 to 30 μM, 48 hours
[5] = cited from earlier work
CYP3A4 [6] = experiment: in vitro; details: human, Emax for induction of CYP3A4 activity, % of positive control effect
CYP2B6 = target: T1, CYP2B6 (Homo sapiens, UniProt P20813); experiment: Reversible CYP inhibition in human liver microsomes, bupropion substrate
T1 sequence (P20813 1-491): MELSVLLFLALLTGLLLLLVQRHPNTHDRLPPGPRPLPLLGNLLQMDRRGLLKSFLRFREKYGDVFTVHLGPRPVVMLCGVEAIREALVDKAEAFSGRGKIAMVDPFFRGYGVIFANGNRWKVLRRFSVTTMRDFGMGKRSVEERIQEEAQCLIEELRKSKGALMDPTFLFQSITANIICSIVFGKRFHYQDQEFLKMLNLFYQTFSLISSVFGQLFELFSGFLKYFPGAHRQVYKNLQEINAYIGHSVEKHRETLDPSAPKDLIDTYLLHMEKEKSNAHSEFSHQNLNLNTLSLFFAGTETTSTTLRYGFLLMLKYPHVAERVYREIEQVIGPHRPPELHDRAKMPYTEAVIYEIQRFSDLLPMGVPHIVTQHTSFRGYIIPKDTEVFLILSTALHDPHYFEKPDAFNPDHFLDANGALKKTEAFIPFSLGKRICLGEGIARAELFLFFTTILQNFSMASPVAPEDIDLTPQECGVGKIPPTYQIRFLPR

CYP1A2 = target: T2, CYP1A2 (Homo sapiens, UniProt P05177); experiment: Reversible CYP inhibition in human liver microsomes, phenacetin substrate
T2 sequence (P05177 1-516): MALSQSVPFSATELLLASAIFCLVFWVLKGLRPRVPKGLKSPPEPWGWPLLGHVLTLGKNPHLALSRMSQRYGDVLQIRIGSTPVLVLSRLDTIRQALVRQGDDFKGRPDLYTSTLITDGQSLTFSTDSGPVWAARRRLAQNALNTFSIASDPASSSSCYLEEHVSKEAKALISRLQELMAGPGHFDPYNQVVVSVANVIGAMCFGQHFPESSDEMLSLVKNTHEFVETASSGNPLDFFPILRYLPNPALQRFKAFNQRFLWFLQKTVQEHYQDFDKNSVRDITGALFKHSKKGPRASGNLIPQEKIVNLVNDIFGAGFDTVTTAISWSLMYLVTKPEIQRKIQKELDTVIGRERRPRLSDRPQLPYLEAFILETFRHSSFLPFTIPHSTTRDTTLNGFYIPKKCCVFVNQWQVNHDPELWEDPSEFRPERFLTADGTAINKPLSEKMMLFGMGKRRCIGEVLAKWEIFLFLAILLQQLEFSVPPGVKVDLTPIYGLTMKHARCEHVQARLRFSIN

CYP2C9 = CYP2C9 (Homo sapiens, UniProt P11712); experiment: Reversible CYP inhibition in human liver microsomes, diclofenac substrate
CYP2C8 = target: T3, CYP2C8 (Homo sapiens, UniProt P10632); experiment: Reversible CYP inhibition in human liver microsomes, amodiaquine substrate
T3 sequence (P10632 1-490): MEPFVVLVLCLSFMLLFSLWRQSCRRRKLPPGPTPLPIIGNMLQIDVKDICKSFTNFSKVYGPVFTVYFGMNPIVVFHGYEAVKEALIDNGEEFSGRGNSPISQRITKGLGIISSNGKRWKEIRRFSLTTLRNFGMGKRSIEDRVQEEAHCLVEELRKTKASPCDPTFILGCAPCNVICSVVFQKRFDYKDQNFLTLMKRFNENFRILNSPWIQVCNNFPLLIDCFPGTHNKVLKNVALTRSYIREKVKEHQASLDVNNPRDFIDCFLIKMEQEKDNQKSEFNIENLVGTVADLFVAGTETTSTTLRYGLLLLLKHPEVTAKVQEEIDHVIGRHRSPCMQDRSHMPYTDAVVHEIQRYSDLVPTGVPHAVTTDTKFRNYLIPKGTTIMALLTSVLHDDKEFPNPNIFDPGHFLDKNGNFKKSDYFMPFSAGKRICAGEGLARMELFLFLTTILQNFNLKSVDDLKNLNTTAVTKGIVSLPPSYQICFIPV

CYP2C19 = CYP2C19 (Homo sapiens, UniProt P33261); experiment: Reversible CYP inhibition in human liver microsomes, S-mephenytoin substrate
CYP2D6 = CYP2D6 (Homo sapiens, UniProt P10635); experiment: Reversible CYP inhibition in human liver microsomes, dextromethorphan substrate
CYP3A4/5 = details: human, human liver microsomes

Chain of P-gp (P08183 whole entry): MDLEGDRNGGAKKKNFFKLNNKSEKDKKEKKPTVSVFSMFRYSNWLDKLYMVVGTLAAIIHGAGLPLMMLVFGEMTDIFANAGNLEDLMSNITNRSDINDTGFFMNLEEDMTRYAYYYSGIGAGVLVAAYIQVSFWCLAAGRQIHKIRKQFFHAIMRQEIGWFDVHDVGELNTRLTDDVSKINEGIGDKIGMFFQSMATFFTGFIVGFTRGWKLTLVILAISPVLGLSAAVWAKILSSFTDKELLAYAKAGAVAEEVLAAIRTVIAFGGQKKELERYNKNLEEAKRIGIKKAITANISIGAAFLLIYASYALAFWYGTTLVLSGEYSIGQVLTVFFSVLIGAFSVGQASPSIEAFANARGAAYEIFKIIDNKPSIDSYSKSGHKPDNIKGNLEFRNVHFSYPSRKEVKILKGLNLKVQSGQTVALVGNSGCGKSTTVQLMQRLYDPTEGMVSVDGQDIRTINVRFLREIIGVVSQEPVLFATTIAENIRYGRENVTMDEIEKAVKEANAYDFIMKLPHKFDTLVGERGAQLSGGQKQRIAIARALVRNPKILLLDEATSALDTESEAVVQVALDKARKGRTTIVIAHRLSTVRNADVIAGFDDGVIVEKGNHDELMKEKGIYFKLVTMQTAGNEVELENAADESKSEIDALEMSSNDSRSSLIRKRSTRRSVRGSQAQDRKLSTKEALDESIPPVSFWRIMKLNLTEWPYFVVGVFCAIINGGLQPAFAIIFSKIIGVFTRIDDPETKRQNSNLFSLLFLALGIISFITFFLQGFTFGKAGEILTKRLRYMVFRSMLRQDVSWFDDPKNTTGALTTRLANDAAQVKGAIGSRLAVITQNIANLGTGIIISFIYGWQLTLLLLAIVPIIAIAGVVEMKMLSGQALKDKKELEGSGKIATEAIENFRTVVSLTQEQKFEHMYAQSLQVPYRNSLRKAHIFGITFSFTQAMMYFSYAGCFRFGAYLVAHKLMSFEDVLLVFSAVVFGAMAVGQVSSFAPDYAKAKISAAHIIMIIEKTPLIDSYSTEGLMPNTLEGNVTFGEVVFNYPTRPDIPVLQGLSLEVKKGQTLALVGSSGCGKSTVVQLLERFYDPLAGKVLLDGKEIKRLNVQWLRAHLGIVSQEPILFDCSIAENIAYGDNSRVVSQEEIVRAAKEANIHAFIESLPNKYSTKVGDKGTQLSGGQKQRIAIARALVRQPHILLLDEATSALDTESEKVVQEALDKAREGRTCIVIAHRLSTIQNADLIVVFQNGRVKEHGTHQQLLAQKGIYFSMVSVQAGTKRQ
Chain of CYP2C19 (P33261 whole entry): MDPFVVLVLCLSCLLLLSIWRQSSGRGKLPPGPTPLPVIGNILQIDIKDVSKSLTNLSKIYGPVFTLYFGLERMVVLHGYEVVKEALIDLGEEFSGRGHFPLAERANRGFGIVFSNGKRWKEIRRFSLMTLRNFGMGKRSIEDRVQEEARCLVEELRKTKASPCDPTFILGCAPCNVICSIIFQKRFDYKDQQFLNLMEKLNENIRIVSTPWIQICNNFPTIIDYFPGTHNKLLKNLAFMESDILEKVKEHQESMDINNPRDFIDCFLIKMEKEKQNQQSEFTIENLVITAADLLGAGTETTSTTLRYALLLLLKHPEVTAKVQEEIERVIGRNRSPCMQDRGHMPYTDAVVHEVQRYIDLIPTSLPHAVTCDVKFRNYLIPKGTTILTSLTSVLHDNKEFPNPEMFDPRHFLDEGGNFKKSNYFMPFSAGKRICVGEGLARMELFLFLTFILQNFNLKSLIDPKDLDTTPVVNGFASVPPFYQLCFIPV
Chain of CYP2D6 (P10635 whole entry): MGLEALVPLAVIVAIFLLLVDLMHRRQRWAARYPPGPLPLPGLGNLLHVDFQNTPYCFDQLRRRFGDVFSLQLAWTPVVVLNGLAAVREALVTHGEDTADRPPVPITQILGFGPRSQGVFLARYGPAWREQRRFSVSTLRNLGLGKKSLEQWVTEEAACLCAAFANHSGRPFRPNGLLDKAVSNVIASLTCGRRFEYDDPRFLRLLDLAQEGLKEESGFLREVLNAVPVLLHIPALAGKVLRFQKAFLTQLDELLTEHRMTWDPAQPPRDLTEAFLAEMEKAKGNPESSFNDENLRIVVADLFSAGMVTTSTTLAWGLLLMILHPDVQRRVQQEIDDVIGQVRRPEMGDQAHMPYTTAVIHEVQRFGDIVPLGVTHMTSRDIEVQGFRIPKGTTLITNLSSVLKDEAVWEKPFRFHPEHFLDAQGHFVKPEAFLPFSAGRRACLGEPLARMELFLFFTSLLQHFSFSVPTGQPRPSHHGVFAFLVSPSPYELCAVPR
Chain of CYP2C9 (P11712 whole entry): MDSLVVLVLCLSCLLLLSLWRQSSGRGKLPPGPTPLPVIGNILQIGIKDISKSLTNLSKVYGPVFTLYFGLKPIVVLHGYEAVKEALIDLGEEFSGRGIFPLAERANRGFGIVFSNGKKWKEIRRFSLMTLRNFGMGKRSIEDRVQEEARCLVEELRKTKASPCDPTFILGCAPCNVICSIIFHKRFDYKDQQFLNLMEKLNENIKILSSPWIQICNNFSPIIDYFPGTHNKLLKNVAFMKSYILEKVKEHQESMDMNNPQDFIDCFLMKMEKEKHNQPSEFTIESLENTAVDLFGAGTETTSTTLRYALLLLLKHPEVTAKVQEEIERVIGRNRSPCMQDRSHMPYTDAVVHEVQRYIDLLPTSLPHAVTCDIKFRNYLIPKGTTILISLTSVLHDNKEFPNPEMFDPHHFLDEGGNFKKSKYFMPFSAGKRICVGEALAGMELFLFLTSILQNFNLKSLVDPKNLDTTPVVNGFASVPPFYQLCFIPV

For `C[C@@H](Oc1ccc(S(C)(=O)=O)cc1C(=O)N1C[C@@H]2C[C@]2(c2cc(C(F)(F)F)on2)C1)C(F)(F)F` [BI 425809], the “Emax for induction of CYP3A4 mRNA levels” value (CYP3A4 mRNA; hepatocytes donor 1) was 14 fold, the “Emax for induction of CYP3A4 mRNA levels” value (CYP3A4 mRNA; hepatocytes donor 2) was 13 fold and the “Emax for induction of CYP3A4 mRNA levels” value (CYP3A4 mRNA; hepatocytes donor 3) was 37 fold. The “induction of CYP3A4 mRNA levels (in words)” value (CYP3A4 mRNA; hepatocytes from donors 1, 2, and 3) was “concentration-dependent induction”, the EC50 at 48 h (CYP3A4 mRNA; human, sandwich-cultured primary human hepatocytes) was 1960 nM and the “Emax for induction of CYP3A4” value (CYP3A4 mRNA; mRNA levels of all three donors fitted to 3-parameter sigmoidal model) was 18.7 fold. For the same compound, the “cell viability relative to vehicle control” value (human hepatocytes) was “No decrease in cell viability”, the IC50 (P-gp) was 14 µM and the “effect on P-gp-mediated transcellular transport of digoxin (in words)” value (P-gp; Caco-2 cell monolayer, zosuquidar 1 μM, BI 425809 1-100 μM) was “concentration-dependent inhibition”. For the same compound, the I2/IC50 ratio (P-gp; I2 = dose[mol]/250 mL) was “approximately 13”, the “R3 (change in hepatic metabolic clearance of a sensitive CYP3A4 substrate)” value (CYP3A4 [1]; basic model, 2020 FDA guidance, unbound plasma fraction 0.196) was 0.12 and the “Imax,u, maximum unbound plasma concentration” value (CYP3A4 [1]; input of the basic induction model) was “approximately 121 nM”. For the same compound, the unbound plasma fraction (Unbound plasma fraction) was 0.196, the “CYP3A4 induction in vivo (in words)” value [2] was “mild inducer of CYP3A4 in vivo” and the “steady state reached by” value ([3]; BI 425809 25 mg once daily, Cpre on days 8, 9, 10) was at most 8 days. The “adjusted gMean ratios of Cpre of the compared sampling time points” value ([3]; pairwise comparisons of days 8, 9, and 10 in period 2) was about 100%, the tolerability (Safety and tolerability) was “well tolerated” and the “Emax for induction of CYP3A4 activity” value (CYP3A4 [4]; hepatocytes donor 1) was 10 fold. The “Emax for induction of CYP3A4 activity” value (CYP3A4 [4]; hepatocytes donor 2) was 3.4 fold, the “Emax for induction of CYP3A4 activity” value (CYP3A4 [4]; hepatocytes donor 3) was 6.6 fold and the “induction of CYP3A4 activity (in words)” value (CYP3A4 [4]; human hepatocytes) was “Concentration-dependent induction”. The “increase of cerebrospinal fluid glycine levels, average” value ([5]; doses of 10 mg and 25 mg, healthy volunteers) was 50%, the tolerability ([5]; once-daily oral administration up to 75 mg, Phase I studies) was “generally well tolerated” and the “steady state reached after” value ([5]; previous study) was 6 days. For the same compound, the Emax (CYP3A4 [6]) was 37%, the IC50 (CYP2B6) was over 100 µM and the IC50 (CYP1A2) was over 100 µM. It also gave an IC50 (CYP2C9) of 54.9 µM, an IC50 (CYP2C8) of over 100 µM and an IC50 (CYP2C19) of over 100 µM. The IC50 (CYP2D6) was over 100 µM and the IC50 (CYP3A4/5) was over 100 µM.
